Test results published in ChEMBL document CHEMBL4043282, “Discovery of the First Potent, Selective, and Orally Bioavailable Signal Peptide Peptidase-Like 2a (SPPL2a) Inhibitor Displaying Pronounced Immunomodulatory Effects In Vivo” (J Med Chem, 2018).
Converted amounts (≈) assume the structure as drawn. The source made the active and inactive calls. The rule behind the calls is not given here.

Experiments:
[1] = molecular target: T1, Signal peptide peptidase-like 2A (Mus musculus, UniProt Q9JJF9); assay: Inhibition of mouse SPPL2a in A20 cells assessed as CD74/p8 accumulation by flow cytometry; format: cell-based
T1 sequence (Q9JJF9 whole entry): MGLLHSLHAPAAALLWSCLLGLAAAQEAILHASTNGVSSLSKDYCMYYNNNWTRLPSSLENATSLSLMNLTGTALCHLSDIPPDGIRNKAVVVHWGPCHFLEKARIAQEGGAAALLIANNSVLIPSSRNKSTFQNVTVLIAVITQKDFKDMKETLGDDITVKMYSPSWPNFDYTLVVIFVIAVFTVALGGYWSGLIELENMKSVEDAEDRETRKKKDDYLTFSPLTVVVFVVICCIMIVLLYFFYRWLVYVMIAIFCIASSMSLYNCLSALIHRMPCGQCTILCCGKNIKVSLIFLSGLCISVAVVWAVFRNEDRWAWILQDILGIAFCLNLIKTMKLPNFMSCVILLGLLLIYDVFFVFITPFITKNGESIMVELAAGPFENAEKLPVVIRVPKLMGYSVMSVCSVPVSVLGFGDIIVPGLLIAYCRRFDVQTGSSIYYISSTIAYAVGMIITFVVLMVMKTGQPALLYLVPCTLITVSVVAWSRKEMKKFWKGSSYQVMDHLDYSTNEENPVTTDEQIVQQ

[2] = system: Rattus norvegicus; assay: Dose normalized AUC in Sprague-Dawley rat at 3 mg/kg, po by LC/MS/MS analysis; format: ADME, organism-based; settings: in vivo
In short: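 Female Sprague−Dawley rats catheterized (femoral artery/vein); cassette oral dosing 3 mg/kg per compound as aqueous Tween 80/CMC-Na suspension (0.5/0.5/99), 48 h after iv dose; arterial blood sampled over time into EDTA tubes; LC-MS/MS with QC acceptance 70−130%; noncompartmental PK.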

[3] = Oral bioavailability in Sprague-Dawley rat at 1 mg/kg by LC/MS/MS analysis; format: ADME, organism-based; settings: in vivo
[4] = molecular target: T2, Signal peptide peptidase-like 2A (Homo sapiens, UniProt Q8TCT8); assay: Inhibition of human SPPL2a expressed in HEK293 cells using GAL4-VP16 fusedTNFalpha (1 to 76)-NTF as substrate after 24 hrs by Bright-Glo luciferase reporter gene assay; format: cell-based
T2 sequence (Q8TCT8 whole entry): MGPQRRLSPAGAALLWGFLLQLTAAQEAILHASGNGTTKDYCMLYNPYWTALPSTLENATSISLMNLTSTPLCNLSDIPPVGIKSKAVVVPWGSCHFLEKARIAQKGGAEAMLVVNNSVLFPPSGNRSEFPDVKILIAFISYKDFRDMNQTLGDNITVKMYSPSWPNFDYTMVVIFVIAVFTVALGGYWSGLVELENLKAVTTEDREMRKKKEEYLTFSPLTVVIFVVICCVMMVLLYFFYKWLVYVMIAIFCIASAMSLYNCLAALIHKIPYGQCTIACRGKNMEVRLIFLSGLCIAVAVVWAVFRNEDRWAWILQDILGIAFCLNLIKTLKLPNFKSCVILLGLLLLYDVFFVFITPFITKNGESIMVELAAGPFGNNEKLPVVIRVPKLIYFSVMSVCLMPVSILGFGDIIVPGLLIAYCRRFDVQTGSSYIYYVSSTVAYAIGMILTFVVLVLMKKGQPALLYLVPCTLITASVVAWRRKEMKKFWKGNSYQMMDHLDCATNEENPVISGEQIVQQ
In short: (§1)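 HEK293 cells transiently transfected with human SPPL2a, VP16-TNFα(aa1-76)-NTF substrate and Gal4-luciferase reporter (SPPL2a), or human Notch1-VP16-Gal4 plus Gal4-luciferase reporter relying on endogenous γ-secretase.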

[5] = Equilibrium solubility of the compound at pH 6.8 after 24 hrs by saturation shake flask based UV-HPLC method; format: physicochemical; settings: buffer
[6] = Clearance in Sprague-Dawley rat at 1 mg/kg, iv by LC/MS/MS analysis; format: ADME, organism-based; settings: in vivo
In short: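 Female Sprague−Dawley rats with femoral artery and vein catheters implanted 96−120 h beforehand; cassette dosing iv 1 mg/kg per compound in NMP/PEG200 (30:70); arterial blood into EDTA tubes at several times, frozen; LC-MS/MS vs standard curve with QCs within 70−130%; noncompartmental analysis.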

[7] = Octanol-buffer partition coefficient, log P of the compound by LC/MS/MS based shake flask method; format: physicochemical
[8] = Inhibition of human gamma-secretase expressed in HEK293 cells using Notch1-VP16-Gal4 as substrate after 24 hrs by Bright-Glo luciferase reporter gene assay; format: cell-based; settings: HEK293, 24 h; in short: as §1
[9] = Selectivity ratio of IC50 for human gamma-secretase expressed in HEK293 cells to IC50 for human SPPL2a expressed in HEK293 cells
In short: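 HEK293 transiently transfected: SPPL2a arm with human SPPL2a, VP16-TNFα(aa1-76)-NTF and Gal4-luciferase; γ-secretase arm with human Notch1-VP16-Gal4 plus reporter (endogenous γ-secretase). Compound added 3 h after plating, 10 μM–0.3 nM final, triplicate, 24 h at 37 °C; luminescence read. IC50 from concentration vs normalised luminescence; ratio of the two IC50s.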

[10] = system: Mus musculus; assay: In vivo inhibition of mouse gamma-secretase assessed as effect on Hes1 mRNA level in thymus at 100 mg/kg, po administered as single dose by RT-PCR method; format: organism-based
In short: (§2)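 Thymus and jejunum excised into RNALater, 4 °C overnight, washed, frozen at −80 °C; total RNA from 10 mg tissue by MagNA Pure LC; Hes1 measured by TaqMan real-time PCR; significance by two-tailed heteroscedastic Student's t-test.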

[11] = system: Rattus norvegicus; assay: Dose normalized AUC in Wistar rat at 10 mg/kg, po bid by LC/MS/MS analysis; format: ADME, organism-based; settings: in vivo
[12] = Inhibition of human SPP expressed in human U2OS cells using EGFP-labeled EnvSigSeq-SEAP as substrate after 24 hrs by Hoechst staining based high content imaging assay; format: cell-based
In short: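 Stable U-2 OS lines expressing human SPPL2a, SPPL2b or SPP constitutively (mouse SPPL2a line analogous, mouse TNFα(aa1-77)-NTF-EGFP-NLS) with doxycycline-inducible EGFP substrate. 3000 cells/well, 3−4 h, then 11-point inhibitor 100 μM to 1 nM, 0.9% DMSO, 5 μg/mL doxycycline, 24 h 37 °C. PFA fixed, Hoechst nuclei; nuclear minus cytoplasmic EGFP intensity; inhibition vs 0.5 μM reference and DMSO; IC50 by nonlinear regression.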

[13] = system: Mus musculus; assay: In vivo inhibition of SPPL2a in mouse assessed as increase in CD74/p8 accumulation in splenocytes at 100 mg/kg, po administered as single dose measured after 4 hrs by Western blot method; format: functional, organism-based
[14] = system: Mus musculus; assay: In vivo inhibition of mouse gamma-secretase assessed as effect on Hes1 mRNA level in jejunum at 100 mg/kg, po administered as single dose by RT-PCR method; format: organism-based; in short: as §2
[15] = system: Mus musculus; assay: In vivo inhibition of SPPL2a in mouse assessed as increase in CD74/p8 accumulation in splenocytes at 10 to 100 mg/kg, po administered as single dose measured after 4 hrs by Western blot method; format: functional, organism-based
[16] = Clearance in Balb/c mouse at 5 mg/kg, iv by LC/MS/MS analysis; format: ADME, organism-based; settings: in vivo
[17] = molecular target: T1, Signal peptide peptidase-like 2A; assay: Inhibition of SPPL2a in mouse whole blood assessed as increase in CD74/p8 accumulation after 5.5 hrs by Western bot method
In short: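 Mouse whole blood (200 μL) with compound from 20× stock, 0.5% DMSO final, 5.5 h at 37 °C, 5% CO2 with rotation. RBC lysis, washes, lysis in Tris pH 6.8/Triton/deoxycholate buffer; Western blot with rat anti-mouse CD74 (In-1); p8 band intensity normalized to CD74 full-length/β-actin for dose response.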

Row | Compound | IC50 [4] [nM] | logP [7] | IC50 [8] [nM] | Ratio IC50 [9] | other results
1 | Cc1ncc(F)cc1NC(=O)C[C@H](C(=O)N[C@@H]1C(=O)N2CCCN2C(=O)c2ccccc21)C1CC1 |  | 1.6 | > 10000 |  | IC50 [1]: 496 nM
2 | Cc1ncccc1NC(=O)C[C@@H](C)C(=O)N[C@@H]1C(=O)N2CCCN2Cc2ccccc21 | 1020 |  | > 10000 |  | solubility thermodynamic at 24 h [5]: > 1000 µM
3 | Cc1ncc(F)cc1NC(=O)C[C@@H](C)C(=O)N[C@@H]1C(=O)N2CCCN2C(=O)c2ccccc21 |  | 0.9 | > 10000 |  | 
4 | C[C@H](CC(=O)Nc1ccccc1C(F)(F)F)C(=O)N[C@@H]1C(=O)N2CCCN2Cc2ccccc21 | 2850 |  | > 10000 | >3 | 
5 | CC(C)C[C@H](NC(=O)OCc1ccccc1)C(=O)N[C@@H](CC(C)C)C(=O)NCC(=O)CNC(=O)[C@H](CC(C)C)NC(=O)[C@H](CC(C)C)NC(=O)OCc1ccccc1 | 6 |  | > 10000 | >1666 | 

These reach a lower IC50 [8]. Values come first.

Row | IC50 [4] [nM] | logP [7] | IC50 [8] [nM] | Compound | Ratio IC50 [9] | other results
6 | 76 | 2.1 | 7800 | Cc1ncc(F)cc1NC(=O)C[C@@H](C)C(=O)N[C@@H]1C(=O)N2CCCN2Cc2c(F)cccc21 |  | IC50 [1]: 121 nM; AUC/dose [2]: 1522 nM·h; bioavailability [3]: 54%; solubility thermodynamic at 24 h [5]: 257 µM (≈ 118 µg/mL); clearance [6]: 15 mL/min/kg
7 |  |  | 27 | Cc1ccc(NC(=O)C[C@@H](C)C(=O)N[C@@H]2C(=O)N3CCCN3Cc3ccccc32)cc1 |  | 
8 | 5 |  | 17 | C[C@H](CC(=O)Nc1cc(F)cc(F)c1)C(=O)N[C@@H]1C(=O)N2CCCN2Cc2ccccc21 | 3 | 
9 | 10 |  | < 0.3 | C[C@H](NC(=O)[C@@H](O)c1cc(F)cc(F)c1)C(=O)N[C@@H]1C(=O)N(C)c2ccccc2-c2ccccc21 | <1 | Activity [10]: Toxic; AUC/dose [11]: 63 nM·h; IC50 [12]: 50 nM; Activity [13]: Active; Activity [14]: Toxic; Activity [15]: Active
10 | 70 |  | 610 | Cc1cccc(NC(=O)C[C@@H](C)C(=O)N[C@@H]2C(=O)N3CCCN3Cc3ccccc32)c1 | 9 | 
11 | 44 | 1.7 | 8200 | Cc1ncc(F)cc1NC(=O)C[C@@H](C)C(=O)N[C@@H]1C(=O)N2CCCN2Cc2ccccc21 |  | IC50 [1]: 97 nM; AUC/dose [2]: 157 nM·h; bioavailability [3]: 100%; clearance [16]: 32 mL/min/kg; solubility thermodynamic at 24 h [5]: > 1000 µM; clearance [6]: 34 mL/min/kg; IC50 [17]: 50 nM
